≈ marks a conversion by molar mass, not a printed value.
Key:
HepDES19 cells [1] = assay: Neutral red cytotoxicity assay; assay type: cell-based; details: read-out: CC50 (neutral red); HepDES19 cells, 72 h, lysosomal function
In short: (§1)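 HepDES19 cells seeded at 1.0 × 10^4/well in DMEM with 10% FBS, 1% penicillin/streptomycin, 1% nonessential amino acids and 1% glutamine. Test compound (1% DMSO final) added 48 h after plating, triplicate per concentration, and incubated 72 h. Viability measured by neutral red uptake. CC50 is 50% inhibition versus vehicle control, from a 4-variable slope fit of log-transformed data.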

HepDES19 cells [2] = assay: MTS cytotoxicity assay; assay type: cell-based; details: read-out: CC50 (MTS); HepDES19 cells, 72 h, mitochondrial function
In short: (§2)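 HepDES19 cells seeded at 1.0 × 10^4/well in DMEM with 10% FBS, 1% penicillin/streptomycin, 1% nonessential amino acids and 1% glutamine. Test compound in medium (1% DMSO final) added 48 h after plating, triplicate per concentration. After 72 h, MTS added for 90 min; absorbance at 490 nm. CC50 is 50% viability loss versus untreated cells, from a variable-slope log[inhibitor]–response fit.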

[3] = tested on: Staphylococcus aureus (ATCC 29213); assay: MIC80 by broth microdilution; assay type: cell-based; details: for Bacteria MIC80 S. aureus (29213): concentration inhibiting growth ≥80% vs vehicle, 16–24 h, 35 °C; for MIC80: Staphylococcus aureus, ATCC29213, read-out: Bacteria MIC80 S. aureus (29213)
In short: (§3)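 CLSI broth microdilution in cation-adjusted Mueller–Hinton II broth with a 1.5-fold test-compound dilution series. Overnight culture adjusted to 5 × 10^5 CFU mL−1 final. Incubated 16–24 h at 35 °C ± 2 °C, then growth read by absorbance (OD600). MIC80 is the concentration giving ≥80% growth inhibition versus vehicle-treated cultures. Each value is the average of at least two independent determinations.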

[4] = tested on: C. neoformans var grubii, KN99 (serotype A, MATα); assay: Inhibition of C. neoformans growth; assay type: cell-based, Cryptococcus neoformans
In short: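 Test compound 0.19–50 μM, 48 h at 35 °C, density read at OD650. Growth expressed as % of DMSO-only cells. MIC80 is the minimal concentration inhibiting 80% growth versus vehicle. Triplicates; average of ≥2 independent assays.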

[5] = Neutral red cytotoxicity assay; assay type: cell-based; details: human, HepDES19 cells (hepatoblastoma cells)
In short: as §1

[6] = tested on: Escherichia coli (ATCC 35218); assay: MIC80 by broth microdilution; assay type: cell-based; details: for MIC80: Escherichia coli, ATCC35218, read-out: Bacteria MIC80 E. coli (35218)
In short: as §3

MTS cytotoxicity assay = assay type: cell-based; details: human, HepDES19 cells (hepatoblastoma cells)
In short: as §2

[7] = tested on: Pseudomonas aeruginosa (ATCC 27853); assay: MIC80 by broth microdilution; assay type: cell-based; details: concentration inhibiting growth ≥80% vs vehicle; 16–24 h, 35 °C
In short: as §3

[8] = tested on: Acinetobacter baumannii (from a patient); assay: MIC80 by broth microdilution; assay type: cell-based; details: for MIC80: Acinetobacter baumannii, read-out: Bacteria MIC80 A. baumannii (from a patient)
In short: as §3

[9] = concentration inhibiting growth ≥80% vs vehicle, 16–24 h, 35 °C

Bacteria MIC80 S. aureus (29213) [3] [µM] | C. neoformans MIC80 ([4]; minimal concentration inhibiting 80% of growth, 48 h, 35 °C, YNB-02 + 1% DMSO) [µM] | MIC80 [6] [µM] | Bacteria MIC80 E. coli (35218) [6, 9] [µM] | MIC80 [3] [µM] | Bacteria MIC80 P. aeruginosa (27853) [7] [µM] | MIC80 [8] [µM] | Bacteria MIC80 A. baumannii (from a patient) [8, 9] [µM] | Compound | CC50 (HepDES19 cells [1]) [µM] | CC50 (HepDES19 cells [2]) [µM] | CC50 at 72 h [5] [µM] | CC50 at 72 h (MTS cytotoxicity assay) [µM] | fold increase in antibacterial activity against S. aureus ([3]; relative to natural product 2) [fold] | fold less activity against C. neoformans ([4]; relative to hydroxy tropolone 2) [fold]
16 | 24 |  |  |  |  |  |  | 7-Hydroxy-3-isopropylcyclohepta-2,4,5-triene-1-thione [Compound 11] | 30.4 | 64.2 |  |  |  | 
>100 |  | > 100 | >100 | > 100 | >100 | > 100 | >100 | Cc1ccc(S(=O)(=O)Oc2cccc(C(C)C)cc2=O)cc1 [Compound 8, 6-(1-Methylethyl)-2-[[(4-methylphenyl)sulfonyl]oxy]-2,4,6-cycloheptatrien-1-one] |  |  | 31.8 | 33.6 |  | 
 |  | > 100 |  | 8.8 (≈ 2.8 µg/mL) |  | > 100 |  | Cc1ccc(S(=O)(=O)Oc2cc(C(C)C)cccc2=O)cc1 [Compound 9, 4-(1-Methylethyl)-2-[[(4-methylphenyl)sulfonyl]oxy]-2,4,6-cycloheptatrien-1-one] |  |  | 19.5 | 34.2 | 8 | 
 |  | > 100 |  | > 100 |  | > 100 |  | CC(C)c1cccc(=S)c(O)c1 [Compound 10, 2-Hydroxy-4-isopropylcyclohepta-2,4,6-triene-1-thione] |  |  | 39.7 | 95 |  | > 2
